# Results published in ChEMBL document CHEMBL5661979, “Pharmacological inhibition of BMK1 suppresses tumor growth through promyelocytic leukemia protein” (Cancer Cell, 2010).
# pIC50: −log10 of the molar value.
# Columns and labels:
# [1] = biological target: T1, Dual specificity mitogen-activated protein kinase kinase 5 (Homo sapiens) (UniProt Q13163); assay: Inhibition of MAP2K5 in human HeLa cells lysate at 10 uM pre incubated for 15 mins followed by ADP acyl phosphate probe addition and measured after 10 mins by LC-MS/MS analysis relative to control; assay type: subcellular; details: time 25.0 min
# T1 sequence (whole entry): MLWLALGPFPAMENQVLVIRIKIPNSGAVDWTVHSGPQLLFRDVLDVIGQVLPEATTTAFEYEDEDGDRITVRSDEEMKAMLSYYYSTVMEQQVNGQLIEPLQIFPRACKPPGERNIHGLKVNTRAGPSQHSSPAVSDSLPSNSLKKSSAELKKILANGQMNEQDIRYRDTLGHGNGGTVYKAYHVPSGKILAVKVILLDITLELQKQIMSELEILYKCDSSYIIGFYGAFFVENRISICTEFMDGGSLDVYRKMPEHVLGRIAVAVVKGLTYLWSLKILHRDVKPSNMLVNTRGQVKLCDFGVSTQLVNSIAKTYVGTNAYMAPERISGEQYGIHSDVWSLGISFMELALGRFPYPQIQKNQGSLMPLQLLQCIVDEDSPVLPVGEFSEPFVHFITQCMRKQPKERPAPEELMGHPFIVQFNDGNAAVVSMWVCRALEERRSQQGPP
# [2] = biological target: T2, Aurora kinase A (Homo sapiens) (UniProt O14965); assay: Inhibition of AurA in human HeLa cells lysate at 2 uM pre incubated for 15 mins followed by ATP acyl phosphate probe addition and measured after 10 mins by LC-MS/MS analysis relative to control; assay type: subcellular; details: time 25.0 min
# T2 sequence (whole entry): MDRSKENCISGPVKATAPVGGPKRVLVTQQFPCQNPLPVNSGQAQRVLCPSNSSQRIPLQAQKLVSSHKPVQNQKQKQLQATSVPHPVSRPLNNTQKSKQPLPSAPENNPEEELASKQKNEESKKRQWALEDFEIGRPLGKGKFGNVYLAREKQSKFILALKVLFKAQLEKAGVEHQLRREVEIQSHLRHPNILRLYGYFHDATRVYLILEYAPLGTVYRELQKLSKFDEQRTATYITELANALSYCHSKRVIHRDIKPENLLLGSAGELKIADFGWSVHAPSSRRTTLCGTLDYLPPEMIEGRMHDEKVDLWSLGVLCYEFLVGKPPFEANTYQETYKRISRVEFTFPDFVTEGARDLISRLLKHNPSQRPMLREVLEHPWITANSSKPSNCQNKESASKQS
# In short: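 KiNativ-type profiling in HeLa lysate (5 mg/mL total protein). Lysate preincubated 15 min with inhibitor at 50, 10, 2, 0.8 or 0 μM, then ATP or ADP acylphosphate probe added (5 μM final) for 10 min. Reaction stopped with urea and analysed by targeted MS, using up to four fragment ions per kinase peptide-probe conjugate. % inhibition calculated against untreated lysate. Duplicate reactions.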
# [3] = test system: Tyrosine-protein kinase ABL1 (Homo sapiens), P00519 [F317I]; assay: Inhibition of ABL1 F317I mutant (unknown origin) assessed as remaining activity at 10 uM by ATP-competition binding assay relative to control
# [4] = biological target: DNA-dependent protein kinase catalytic subunit (Homo sapiens, UniProt P78527); assay: Inhibition of PRKDC in human HeLa cells lysate at 50 uM pre incubated for 15 mins followed by ADP acyl phosphate probe addition and measured after 10 mins by LC-MS/MS analysis relative to control; assay type: subcellular; details: time 25.0 min
# [5] = biological target: T3, Serine/threonine-protein kinase Sgk3 (Homo sapiens) (UniProt Q96BR1); assay: Inhibition of SGK3 in human HeLa cells lysate at 50 uM pre incubated for 15 mins followed by ATP acyl phosphate probe addition and measured after 10 mins by LC-MS/MS analysis relative to control; assay type: subcellular; details: time 25.0 min
# T3 sequence (whole entry): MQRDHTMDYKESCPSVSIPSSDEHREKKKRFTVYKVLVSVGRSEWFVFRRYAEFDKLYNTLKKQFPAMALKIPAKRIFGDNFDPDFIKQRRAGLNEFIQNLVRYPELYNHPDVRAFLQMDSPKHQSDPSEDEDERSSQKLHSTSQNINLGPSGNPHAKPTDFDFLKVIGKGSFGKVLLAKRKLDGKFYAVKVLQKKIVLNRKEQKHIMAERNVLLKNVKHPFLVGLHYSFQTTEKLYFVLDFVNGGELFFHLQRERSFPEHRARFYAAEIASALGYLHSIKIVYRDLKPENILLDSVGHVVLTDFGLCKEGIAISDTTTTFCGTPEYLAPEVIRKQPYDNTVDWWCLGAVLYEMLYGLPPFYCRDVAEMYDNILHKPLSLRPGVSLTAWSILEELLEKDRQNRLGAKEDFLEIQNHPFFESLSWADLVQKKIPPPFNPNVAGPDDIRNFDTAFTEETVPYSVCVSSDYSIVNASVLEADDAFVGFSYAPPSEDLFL
# [6] = biological target: Interleukin-1 receptor-associated kinase 1 (Homo sapiens, UniProt P51617); assay: Inhibition of IRAK1 in human HeLa cells lysate at 2 uM pre incubated for 15 mins followed by ATP acyl phosphate probe addition and measured after 10 mins by LC-MS/MS analysis relative to control; assay type: subcellular; details: time 25.0 min
# [7] = biological target: Serine/threonine-protein kinase DCLK2 (Homo sapiens) (UniProt Q8N568); assay: Inhibition of DCAMKL2 (unknown origin) assessed as remaining activity at 10 uM by ATP-competition binding assay relative to control
# [8] = biological target: Cyclin-dependent kinase 2 (Homo sapiens, UniProt P24941); assay: Inhibition of CDK2 K1 site in human HeLa cells lysate pre incubated for 15 mins followed by ADP acyl phosphate probe addition and measured after 10 mins by LC-MS/MS analysis; assay type: subcellular
# In short: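 KiNativ profiling in HeLa lysate (5 mg/mL total protein). Lysate incubated 15 min with inhibitor at 50, 10, 2, 0.8 or 0 μM. ATP or ADP acylphosphate probe then added (5 μM final) and reacted 10 min. Reaction stopped with urea and analysed by targeted MS, using up to four fragment ions per kinase peptide-probe conjugate. % inhibition taken against untreated lysate. Run in duplicate.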
# [9] = biological target: Protein kinase C theta type (Homo sapiens, UniProt Q04759); assay: Inhibition of PKCtheta in human HeLa cells lysate at 50 uM pre incubated for 15 mins followed by ATP acyl phosphate probe addition and measured after 10 mins by LC-MS/MS analysis relative to control; assay type: subcellular; details: time 25.0 min
# [10] = biological target: Serine/threonine-protein kinase Nek3 (Homo sapiens, UniProt P51956); assay: Inhibition of NEK3 in human HeLa cells lysate pre incubated for 15 mins followed by ADP acyl phosphate probe addition and measured after 10 mins by LC-MS/MS analysis; assay type: subcellular
# [11] = biological target: Serine/threonine-protein kinase Nek7 (Homo sapiens, UniProt Q8TDX7); assay: Inhibition of NEK7 in human HeLa cells lysate pre incubated for 15 mins followed by ADP acyl phosphate probe addition and measured after 10 mins by LC-MS/MS analysis; assay type: subcellular
# Serine/threonine-protein kinase Nek7, sequence (Q8TDX7 whole entry): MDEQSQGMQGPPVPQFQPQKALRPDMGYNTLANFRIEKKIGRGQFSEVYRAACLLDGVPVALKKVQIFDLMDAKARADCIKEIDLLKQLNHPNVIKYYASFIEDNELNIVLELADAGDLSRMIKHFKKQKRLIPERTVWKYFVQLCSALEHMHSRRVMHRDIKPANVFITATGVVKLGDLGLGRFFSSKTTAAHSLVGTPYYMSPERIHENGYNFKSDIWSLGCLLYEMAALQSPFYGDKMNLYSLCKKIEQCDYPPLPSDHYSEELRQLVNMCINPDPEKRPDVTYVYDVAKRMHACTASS
# Protein kinase C theta type, sequence (Q04759 whole entry, looked up): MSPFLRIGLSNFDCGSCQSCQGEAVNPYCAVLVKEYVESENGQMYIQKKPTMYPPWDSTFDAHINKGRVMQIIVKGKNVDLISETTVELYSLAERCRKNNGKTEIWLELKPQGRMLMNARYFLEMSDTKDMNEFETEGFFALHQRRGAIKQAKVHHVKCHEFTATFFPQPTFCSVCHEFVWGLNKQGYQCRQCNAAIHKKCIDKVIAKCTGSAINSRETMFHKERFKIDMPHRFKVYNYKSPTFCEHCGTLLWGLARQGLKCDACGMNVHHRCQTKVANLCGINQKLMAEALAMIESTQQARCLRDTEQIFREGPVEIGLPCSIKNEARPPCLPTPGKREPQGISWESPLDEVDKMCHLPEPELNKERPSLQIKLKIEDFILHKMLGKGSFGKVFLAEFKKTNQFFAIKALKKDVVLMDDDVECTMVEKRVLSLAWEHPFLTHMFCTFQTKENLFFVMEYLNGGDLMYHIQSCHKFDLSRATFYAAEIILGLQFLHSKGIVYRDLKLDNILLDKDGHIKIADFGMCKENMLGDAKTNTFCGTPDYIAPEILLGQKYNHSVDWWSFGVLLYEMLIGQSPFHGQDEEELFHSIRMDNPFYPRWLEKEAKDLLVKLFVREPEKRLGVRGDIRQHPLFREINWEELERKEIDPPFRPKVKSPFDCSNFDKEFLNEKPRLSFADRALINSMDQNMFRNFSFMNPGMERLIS
# Interleukin-1 receptor-associated kinase 1, sequence (P51617 whole entry, looked up): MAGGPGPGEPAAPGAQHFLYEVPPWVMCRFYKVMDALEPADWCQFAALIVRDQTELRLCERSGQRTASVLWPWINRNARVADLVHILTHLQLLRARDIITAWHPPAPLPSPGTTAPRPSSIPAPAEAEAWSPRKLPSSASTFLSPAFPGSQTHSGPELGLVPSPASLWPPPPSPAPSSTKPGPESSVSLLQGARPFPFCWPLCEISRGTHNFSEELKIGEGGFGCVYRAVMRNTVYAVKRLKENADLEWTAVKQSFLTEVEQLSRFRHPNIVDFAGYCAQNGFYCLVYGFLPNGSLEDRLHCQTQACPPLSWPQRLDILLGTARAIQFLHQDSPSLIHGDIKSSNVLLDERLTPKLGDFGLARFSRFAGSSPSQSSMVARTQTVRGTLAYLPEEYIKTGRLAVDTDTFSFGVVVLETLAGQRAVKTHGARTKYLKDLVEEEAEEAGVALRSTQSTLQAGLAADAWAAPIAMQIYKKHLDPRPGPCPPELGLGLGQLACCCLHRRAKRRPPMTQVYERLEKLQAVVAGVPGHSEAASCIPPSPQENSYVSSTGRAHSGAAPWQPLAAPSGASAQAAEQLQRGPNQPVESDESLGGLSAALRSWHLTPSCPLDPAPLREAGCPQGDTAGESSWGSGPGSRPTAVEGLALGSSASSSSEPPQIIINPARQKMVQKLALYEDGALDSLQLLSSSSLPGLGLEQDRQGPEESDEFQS
# Tyrosine-protein kinase ABL1 (Homo sapiens), P00519 [F317I], sequence (P00519 whole entry F317I): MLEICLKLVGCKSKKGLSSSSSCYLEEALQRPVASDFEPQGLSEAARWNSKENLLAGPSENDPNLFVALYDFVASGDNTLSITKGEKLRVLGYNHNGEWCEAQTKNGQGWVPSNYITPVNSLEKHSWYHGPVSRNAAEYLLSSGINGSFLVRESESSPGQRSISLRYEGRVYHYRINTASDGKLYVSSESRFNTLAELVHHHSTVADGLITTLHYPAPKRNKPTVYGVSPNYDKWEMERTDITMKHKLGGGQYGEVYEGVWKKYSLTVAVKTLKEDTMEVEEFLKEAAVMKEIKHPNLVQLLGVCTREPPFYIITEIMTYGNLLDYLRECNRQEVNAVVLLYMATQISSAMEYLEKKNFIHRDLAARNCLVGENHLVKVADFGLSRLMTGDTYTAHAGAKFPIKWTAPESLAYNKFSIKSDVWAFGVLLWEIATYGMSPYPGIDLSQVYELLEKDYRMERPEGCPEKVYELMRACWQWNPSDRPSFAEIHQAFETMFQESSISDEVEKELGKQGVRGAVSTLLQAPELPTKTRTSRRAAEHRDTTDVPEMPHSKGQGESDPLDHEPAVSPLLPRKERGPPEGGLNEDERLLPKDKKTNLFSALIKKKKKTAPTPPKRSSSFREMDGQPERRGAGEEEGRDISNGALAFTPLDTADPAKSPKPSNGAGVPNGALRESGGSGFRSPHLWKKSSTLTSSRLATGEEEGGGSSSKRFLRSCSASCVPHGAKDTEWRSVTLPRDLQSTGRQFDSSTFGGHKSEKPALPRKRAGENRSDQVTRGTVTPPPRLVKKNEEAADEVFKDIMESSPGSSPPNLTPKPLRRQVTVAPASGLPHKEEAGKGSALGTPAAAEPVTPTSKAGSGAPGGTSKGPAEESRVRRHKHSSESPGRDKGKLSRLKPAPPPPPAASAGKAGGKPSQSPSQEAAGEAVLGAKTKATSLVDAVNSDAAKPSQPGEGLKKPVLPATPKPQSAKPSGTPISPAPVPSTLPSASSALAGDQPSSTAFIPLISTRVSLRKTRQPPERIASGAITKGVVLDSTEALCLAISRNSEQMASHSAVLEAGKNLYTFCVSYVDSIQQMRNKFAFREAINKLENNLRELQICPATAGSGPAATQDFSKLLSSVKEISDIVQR
# Serine/threonine-protein kinase Nek3, sequence (P51956 whole entry): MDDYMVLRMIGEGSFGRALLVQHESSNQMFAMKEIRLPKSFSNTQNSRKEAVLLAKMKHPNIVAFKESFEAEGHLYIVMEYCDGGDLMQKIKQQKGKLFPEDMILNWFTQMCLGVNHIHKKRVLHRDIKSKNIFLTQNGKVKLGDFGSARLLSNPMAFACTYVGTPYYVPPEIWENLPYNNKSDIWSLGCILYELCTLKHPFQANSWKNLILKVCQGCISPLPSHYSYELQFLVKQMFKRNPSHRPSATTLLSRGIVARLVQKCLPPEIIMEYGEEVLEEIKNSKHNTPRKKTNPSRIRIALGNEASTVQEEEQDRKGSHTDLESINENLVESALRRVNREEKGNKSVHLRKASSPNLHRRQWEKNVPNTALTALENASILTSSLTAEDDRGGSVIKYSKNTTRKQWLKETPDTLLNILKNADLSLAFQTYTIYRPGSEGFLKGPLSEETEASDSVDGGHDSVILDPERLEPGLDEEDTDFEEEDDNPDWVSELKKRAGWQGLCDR
# Serine/threonine-protein kinase DCLK2 (Homo sapiens), sequence (Q8N568 whole entry): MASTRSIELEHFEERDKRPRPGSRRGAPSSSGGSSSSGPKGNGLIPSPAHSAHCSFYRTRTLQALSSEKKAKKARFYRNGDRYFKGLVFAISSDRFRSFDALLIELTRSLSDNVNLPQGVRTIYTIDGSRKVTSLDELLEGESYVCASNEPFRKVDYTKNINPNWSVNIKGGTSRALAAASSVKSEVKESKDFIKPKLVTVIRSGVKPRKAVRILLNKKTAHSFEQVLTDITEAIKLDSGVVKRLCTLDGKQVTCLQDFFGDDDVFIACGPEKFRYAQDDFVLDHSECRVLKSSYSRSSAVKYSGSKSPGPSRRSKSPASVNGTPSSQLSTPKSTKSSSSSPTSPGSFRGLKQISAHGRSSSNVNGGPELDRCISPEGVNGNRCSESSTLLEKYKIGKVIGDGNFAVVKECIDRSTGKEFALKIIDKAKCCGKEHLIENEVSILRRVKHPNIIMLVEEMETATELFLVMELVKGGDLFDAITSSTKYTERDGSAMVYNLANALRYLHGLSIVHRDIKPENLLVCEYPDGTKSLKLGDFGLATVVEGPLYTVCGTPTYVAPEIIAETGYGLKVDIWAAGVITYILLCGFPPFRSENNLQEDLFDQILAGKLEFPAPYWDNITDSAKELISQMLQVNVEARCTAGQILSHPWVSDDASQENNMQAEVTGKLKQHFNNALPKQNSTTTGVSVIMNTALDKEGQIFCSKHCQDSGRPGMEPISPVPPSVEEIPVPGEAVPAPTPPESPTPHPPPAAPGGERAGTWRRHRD
compound,measurement,setting,value
CCOc1cc(N2CCC(O)CC2)ccc1Nc1ncc2c(n1)N(C)c1ccccc1C(=O)N2C,inhibition,[1],-9.9%
same,inhibition,[2],7.2%
same,Activity,[3],30%
same,inhibition,[4],2.9%
same,inhibition,[5],-0.9%
same,inhibition,[6],2.6%
same,Activity,[7],0.65%
same,pIC50,[8],< 4.30
same,inhibition,[9],1.8%
same,pIC50,[10],< 4.30
same,pIC50,[11],< 4.30
